HCT116 bCat-KO: primary screen for growth suppressors in beta-catenin knockout HCT116 cells (colon tumor, human); 140,000 tested, 1.5% active; HCT116 beta-catenin knockout viability, CellTiter-Glo, 60 h; active compounds read low; viability, % at 10 µM;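 active = viability at or under a set limit, the compound median less 4 SD, cut at about 6% in these data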;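 also: 0% = Hyamine 1622 control at 20 µM and 100% = untreated cell control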
Cav32 inh: Cav3.2 calcium influx blockers – cell-based, Fluo-4 calcium fluorescence, FDSS, MLSMR library, primary screen. Voltage-dependent T-type calcium channel subunit alpha-1H (Homo sapiens), O95180. 100,000 tested, 4% active. B-score at 10 µM. Cav3.2-expressing cells; active compounds read low;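 active = single-dose well whose peak fluorescence ratio is a statistical outlier from its plate by either plate-standardised score or position-corrected B-score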
HUVEC inhibit: inhibitors of HUVEC proliferation, primary screen, cell-based, 384-well | CellTiter-Glo luminescence, 72 h; active compounds read low | viability, % at 10 µM (by protocol) | 86,000 tested, 1.1% active;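 active = viability at or below 30%; inactive = viability above 30%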;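 also: 100% = median luminescence of DMSO-only cell control wells on each plate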
H69AR inhibit: proliferation blockers of H69AR lung cancer cells, primary screen, cell-based, human, 86K library; H69AR lung tumor viability, ATP luminescence, 72 h; active compounds read low; viability, % at 10 µM; 85,000 tested, 6% active;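 active = viability at or below 40%; inactive = viability above 40%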;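 also: multidrug resistant small cell line overexpressing MRP-1 efflux transporter; 100% = mean luminescence of untreated control wells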
Fibroblast inh: antiproliferative effect on LL 47 fibroblasts – human, LL 47 cells, CellTiter-Glo luminescence, primary screen | 85,000 tested, 1.1% active | viability, % at 10 µM | LL 47 human lung fibroblast viability, ATP luminescence; active compounds read low;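 active = viability at or below 50% in the single dose screen; inactive = viability above 50%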;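 also: compound exposure lasted 72 h before the ATP readout; 100% = median luminescence of untreated cell-only wells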
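Assay system: human lung fibroblast line LL 47, low passage. Input: 1,150 fibroblasts seeded per well. Times: overnight cell rest, 72 h compound treatment at 37 °C. Evaluation: % viability of median cell-only signal. Technique: luminescent ATP detection, CellTiter-Glo. Control set: cell-only wells, no compound.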
HCT116 PTEN-null: growth suppression of PTEN-null HCT116, primary screen, cell-based, CellTiter-Glo; HCT116 PTEN-null viability, 60 h; active compounds read low; viability, % at 10 µM; 140,000 tested, 1.2% active;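 active = viability at or below a set limit, 4 SD under the median of all tested compounds, cut at about 3.7% in these data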;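 also: PTEN knockout HCT116 line with beta catenin targeted HCT116 as companion control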
An asterisk follows results filed as active. In the library only some 7.1% were active in any assay of this set; here they are far more common.

Screening COc1ccc(S(=O)(=O)NCCSc2ccc(C)cc2)cc1OC returned HCT116 bCat-KO 66, Cav32 inh -2.2, HUVEC inhibit 94, H69AR inhibit 103, Fibroblast inh 98 and HCT116 PTEN-null 82.
O=C(c1ccccc1)c1ccc(OCCn2cnc3ccccc3c2=O)cc1 was read as HCT116 bCat-KO 84, Cav32 inh -0.00047, HUVEC inhibit 77, H69AR inhibit 93, Fibroblast inh 86 and HCT116 PTEN-null 91.
`CC1(C)Cc2c(sc3[nH]c(=S)n(Cc4ccco4)c(=O)c23)CO1` gave HCT116 bCat-KO 69, Cav32 inh 0.72, HUVEC inhibit 80, H69AR inhibit 30*, Fibroblast inh 88 and HCT116 PTEN-null 70.
`CCc1c(C)[nH]c2nc3ccccc3n2c1=O` gave HCT116 bCat-KO 94, Cav32 inh 0.37, HUVEC inhibit 92, H69AR inhibit 80, Fibroblast inh 97 and HCT116 PTEN-null 90.
`CCOc1ccc(-n2c(SCC(=O)Nc3cc(C)on3)nnc2-c2c[nH]c3ccccc23)cc1` gave HCT116 bCat-KO 91, Cav32 inh 0.023, HUVEC inhibit 59, H69AR inhibit 27*, Fibroblast inh 90 and HCT116 PTEN-null 86.
For c1ccc(-c2noc(-c3cccc4ccccc34)n2)nc1 the results were HCT116 bCat-KO 73, Cav32 inh -1.8, HUVEC inhibit 82, H69AR inhibit 38*, Fibroblast inh 89 and HCT116 PTEN-null 77.
Screening CCOC(=O)N1CCC(n2c(=S)[nH]c3cc(OC)c(OC)cc3c2=O)CC1 returned HCT116 bCat-KO 95, Cav32 inh 0.71, HUVEC inhibit 98, H69AR inhibit 34*, Fibroblast inh 104 and HCT116 PTEN-null 94.
Screening O=C(Nc1ccccc1F)c1ccc(OCc2ccccc2)cc1 returned HCT116 bCat-KO 97 and HCT116 PTEN-null 99.
CC1(C)CC2CC(C)(CN2C(=O)COC(=O)c2ccc(Cl)cc2N)C1 (stereo not drawn) was read as HCT116 bCat-KO 83, Cav32 inh -1.1, HUVEC inhibit 107, H69AR inhibit 91, Fibroblast inh 94 and HCT116 PTEN-null 75.
Screening N#CC(C(=O)NCc1ccccc1)c1nc2ccccc2nc1N1CCCC1 (stereo not drawn) returned HCT116 bCat-KO 77, Cav32 inh -6* and HCT116 PTEN-null 72.
Screening CC1(C)CC(=O)c2sc(NC(=O)CCS(=O)(=O)c3ccccc3)nc2C1 returned HCT116 bCat-KO 3.6*, Cav32 inh 2.7, HUVEC inhibit 78, H69AR inhibit 1.1*, Fibroblast inh 50 and HCT116 PTEN-null 3.7*.
Screening COc1cc(C(c2nnnn2C(C)(C)C)N2CCN(c3nc4ccccc4s3)CC2)ccc1O (stereo not drawn) returned HCT116 bCat-KO 70, Cav32 inh -2.3, HUVEC inhibit 96, H69AR inhibit 9.0*, Fibroblast inh 84 and HCT116 PTEN-null 73.
`COC(=O)c1c(NC(=O)CN2C(=O)NC3(CCc4ccccc4C3)C2=O)sc2c1CCCCC2` (stereo not drawn) gave HCT116 bCat-KO 83 and HCT116 PTEN-null 90.
Screening COc1ccc(NC(=O)CSc2nnc(Cc3cccn3C)n2-c2ccc(C)cc2)cc1OC returned HCT116 bCat-KO 102, Cav32 inh -2.2, HUVEC inhibit 107, H69AR inhibit 75, Fibroblast inh 98 and HCT116 PTEN-null 112.
Screening Cc1cc2ncn(/N=C/c3ccc([N+](=O)[O-])s3)c2cc1C returned HCT116 bCat-KO 1.5* and HCT116 PTEN-null 1.2*.
`COc1ccc(C(C)=O)cc1CSc1nncn1-c1ccccc1` gave HCT116 bCat-KO 94 and HCT116 PTEN-null 102.
CCN(CC)C(=O)C1CC(c2ccc(OC)cc2)=NO1 (stereo not drawn) was read as HCT116 bCat-KO 86, Cav32 inh -4.3*, HUVEC inhibit 100, H69AR inhibit 93, Fibroblast inh 91 and HCT116 PTEN-null 99.
For Oc1cc(-c2ccccc2)c2ccccc2c1 the results were HCT116 bCat-KO 85 and HCT116 PTEN-null 84.
For Cc1ccc(S(=O)(=O)N(CC(=O)NCCSCc2ccco2)c2cc(C)ccc2C)cc1 the results were Cav32 inh -6.7*.
`COc1ccccc1N(CN1C(=O)c2ccccc2C1=O)C(=O)c1cccc(C)c1` gave HCT116 bCat-KO 87 and HCT116 PTEN-null 89.
For COc1ccc(CCn2c(-c3cc([N+](=O)[O-])cc([N+](=O)[O-])c3)nc3nc4ccccc4nc32)cc1OC the results were HCT116 bCat-KO 72 and HCT116 PTEN-null 78.
Screening O=c1[nH]c(SCc2nc3ccccc3n2Cc2ccccc2)nc2ccccc12 returned HCT116 bCat-KO 2.1*, Cav32 inh 0.68 and HCT116 PTEN-null 2.7*.
Screening COc1ccc(CCN=C(N)NS(=O)(=O)c2ccc3ccccc3c2)cc1 returned HCT116 bCat-KO 76 and HCT116 PTEN-null 68.
`c1ccc(-c2cn3c4c(sc3n2)CCCC4)cc1` gave HCT116 bCat-KO 44, Cav32 inh -1.1, HUVEC inhibit 52, H69AR inhibit 21*, Fibroblast inh 67 and HCT116 PTEN-null 46.
Oc1ccccc1N=Cc1ccc[nH]1 was read as HCT116 bCat-KO 92, Cav32 inh 0.45, HUVEC inhibit 101, H69AR inhibit 35*, Fibroblast inh 111 and HCT116 PTEN-null 100.
O/N=C/c1cc(Cl)ccc1OCc1cccc2ccccc12 was read as HCT116 bCat-KO 72, Cav32 inh -1.9 and HCT116 PTEN-null 73.
Screening C=CCNc1nc(N)c(C(=C(C#N)C#N)c2ccc(Br)cc2)s1 returned HCT116 bCat-KO 50 and HCT116 PTEN-null 30.
For CC(=O)/C(=N\Nc1ccccc1Cl)Sc1nnc(-c2ccccc2)n1-c1ccccc1 the results were HCT116 bCat-KO 88 and HCT116 PTEN-null 85.
`N#Cc1c(N)n(C2CCCCC2)c2nc3ccccc3nc12` gave HCT116 bCat-KO 87, Cav32 inh 0.57, HUVEC inhibit 69, H69AR inhibit 35*, Fibroblast inh 69 and HCT116 PTEN-null 74.
`CCCCOc1cccc(C(=O)NNC(=S)NC2CCCCC2)c1` gave HCT116 bCat-KO 81, Cav32 inh -5.8* and HCT116 PTEN-null 85.
For CC(=O)c1cccc2c(O)c(C3=Nc4ccccc4C3=O)[nH]c12 the results were HCT116 bCat-KO 38, Cav32 inh 0.94, HUVEC inhibit 36, H69AR inhibit 1.5*, Fibroblast inh 61 and HCT116 PTEN-null 35.

From PubChem BioAssay
